These results are taken from paper PMC8463510 (Acta Pharmaceutica Sinica. B, 2021).

The conditions of series [1]: azilsartan loaded in CD-MOF; cited from earlier work.
The conditions of series [2]: azilsartan loaded in CD-MOF, SD rats; cited from earlier work.
A short description of series [3]: Apparent solubility in vitro. Type of series: physicochemical. The note with it: thermodynamic from solid; for solubility at 2 h: 25 °C.
Series [4] is described as follows: Oral pharmacokinetics / bioavailability in rats. Type of series: in vivo. The note with it: male, Sprague-Dawley, rat, plasma, 4 mg/kg. The gist of the method: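 Male SD rats (250 ± 50 g), fasted 12 h with water, randomised to groups, n = 6. Test compound or its cyclodextrin/CD-MOF formulations were suspended in 0.5% CMC-Na and given orally at 4 mg/kg (as parent). Orbital blood was taken into heparin at 0–24 h, and plasma stored at −80 °C. Progesterone internal standard, acidified-acetonitrile precipitation, HPLC–MS/MS MRM positive ion (m/z 319.2 → 273.2). PK by […] analysis; mean ± SD.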

Molecules are shown by their SMILES. Converted amounts (≈) assume the structure as drawn.

Consider `CCOc1nc2cccc(C(=O)O)c2n1Cc1ccc(-c2ccccc2-c2noc(=O)[nH]2)cc1` [azilsartan], for which the “apparent solubility, times of the API” value in series [1] is on record as 340 times. The “bioavailability, times that of API” value in series [2] is listed as 9.7 times.
Broadly, the solubility is how much of the substance goes into solution per volume. In general, AUC(0-t) refers to the area under the concentration-time curve up to a stated or last time point. As a reminder, the Cmax is the peak of the concentration-time curve. As usually defined, the Tmax is the time at which the peak concentration occurs. With `C[C@@]12CC[C@@H]3[C@@](CC[C@H]4[C@@]3(C)CCC[C@@]4(C)C(=O)O)(CC1=O)C2` [STV, Isosteviol], the solubility at 2 h was under 0.02 µg/mL in series [3] (pH 1, simulated gastric fluid); under 0.02 µg/mL in series [3] (pH 4.5, aqueous buffer); 20.1 µg/mL (≈ 63 µM) in series [3] (pH 6.8, aqueous buffer); 0.13 µg/mL (≈ 0.407 µM) in series [3] (distilled water, water). Further, the solubility in series [3] (KOH solution, pH 11, aqueous buffer) turned out to be 240 µg/mL (≈ 753 µM). In series [4], this compound showed an AUC(0-t) of 590 ng·h/mL. In addition, in series [4], the highest concentration (Cmax) amounted to 61 ± 39 ng/mL. Also, in series [4], the Tmax is 3.01 h.
